Data published in ChEMBL document CHEMBL1143425, “Paradoxical growth effect of caspofungin observed on biofilms and planktonic cells of five different Candida species” (2007).
≈ marks a conversion by molar mass, not a printed value. Calls of active or inactive are those of the source.

Tests used:
Candida metapsilosis [1] = test: Antimicrobial activity against Candida metapsilosis BR-A42 grown as biofilm after 48 hrs by XTT reduction assay; assay type: functional; conditions: Lodderomyces metapsilosis
How it was run: (§1)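 Sabouraud-grown cells were shaken overnight (18 h, 120 rpm, 35°C) in RPMI 1640 with MOPS at pH 7.0, then washed and set at ~1 × 10^7 cells/ml. Attachment lasted 1.5 h at 37°C, and growth ran 24 h before challenge. Caspofungin was added in RPMI at 2–1,024 μg/ml (10 doublings) for 48 h at 35°C with shaking. XTT-menadione was read at 490 nm after 1 h at 35°C in the dark, with blank wells subtracted. MIC was taken as 50% reduction versus drug-free wells, and PG as >50% of control above MIC. Assays were run in duplicate.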

Candida tropicalis [2] = test: Antimicrobial activity against Candida tropicalis BR-A18 grown as planktonic cell after 48 hrs by XTT reduction assay; assay type: functional
How it was run: (§2)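 Planktonic broth microdilution followed CLSI M27-A2, with caspofungin dissolved in water. After 48 h, XTT-menadione was added to each well and plates were incubated 1 h at 35°C in the dark. Cells were pelleted by centrifugation and the supernatant was read at 490 nm. MIC was the lowest concentration giving a 50% drop in metabolic activity versus the drug-free control. PG was ≥20% of drug-free activity above the MIC.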

Candida parapsilosis [3] = test: Antimicrobial activity against Candida parapsilosis BR-A26 grown as planktonic cell after 48 hrs by XTT reduction assay; assay type: functional; conditions: Lodderomyces parapsilosis
How it was run: (§3)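 Planktonic broth microdilution followed CLSI M27-A2, with caspofungin dissolved in water. After 48 h, XTT-menadione was added to the wells and plates were kept 1 h at 35°C in the dark. Plates were then centrifuged and supernatant A490 was read. MIC was the lowest concentration giving a 50% decrease in metabolic activity versus drug-free control. Paradoxical growth was defined as ≥20% of control activity above the MIC.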

Candida parapsilosis [4] = test: Antimicrobial activity against Candida parapsilosis BR-A28 grown as biofilm assessed as concentration producing paradoxical growth after 48 hrs by XTT reduction assay; assay type: functional
How it was run: (§4)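 Clinical isolates were grown overnight (18 h, 35°C, 120 rpm) in RPMI 1640 with MOPS, pH 7.0, then washed and set to ~1 × 10^7 cells/ml. Cells attached for 1.5 h at 37°C, 75 rpm, then biofilms grew 24 h. Caspofungin was given as doubling dilutions of 2–1,024 μg/ml for 48 h at 35°C, 75 rpm. Read-out was XTT-menadione in PBS, 1 h at 35°C in the dark, A490, cell-free blank subtracted. MIC was a 50% drop in activity versus drug-free; PG was >50% of control above MIC. Run in duplicate.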

Candida tropicalis [5] = test: Effect on morphology in Candida tropicalis grown as planktonic cells assessed as inhibition of hyphae and pseudohyphae at 8 ug/ml after 48 hrs; assay type: functional, organism-based
How it was run: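 Clinical isolates were tested by CLSI M27-A2 broth microdilution with caspofungin dissolved in sterile water. After 48 h incubation, cells were taken from drug-containing and drug-free control wells. They were examined by light microscopy at ×400 for hyphae or pseudohyphae, rounding or clumping, and enlarged globose cells.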

Candida albicans = test: Antimicrobial activity against Candida albicans BR-A7 grown as planktonic cell after 48 hrs by XTT reduction assay; assay type: functional; how it was run: as §3
Candida parapsilosis [6] = test: Antimicrobial activity against Candida parapsilosis BR-A25 grown as planktonic cell assessed as concentration producing paradoxical growth after 48 hrs by XTT reduction assay; assay type: functional; how it was run: as §2
Candida orthopsilosis [7] = test: Antimicrobial activity against Candida orthopsilosis BR-A38 grown as biofilm after 48 hrs by XTT reduction assay; assay type: functional; conditions: Lodderomyces orthopsilosis; how it was run: as §1
Candida parapsilosis [8] = test: Antimicrobial activity against Candida parapsilosis BR-A30 grown as planktonic cell after 48 hrs by XTT reduction assay; assay type: functional; conditions: Lodderomyces parapsilosis; how it was run: as §3
Candida tropicalis [9] = test: Antimicrobial activity against Candida tropicalis BR-A24 grown as planktonic cell assessed as paradoxical growth after 48 hrs by XTT reduction assay; assay type: functional, organism-based; how it was run: as §2
Candida tropicalis [10] = test: Antimicrobial activity against Candida tropicalis BR-A20 grown as biofilm after 48 hrs by XTT reduction assay; assay type: functional
How it was run: (§5)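 Isolates were grown on Sabouraud agar (30°C, 24 h), then overnight in RPMI 1640 with MOPS, pH 7.0, at 35°C with shaking. Cells were washed and set to ~1 × 10^7 cells/ml, attached 1.5 h at 37°C, and grown 24 h. Biofilms were then exposed to caspofungin in 10 twofold dilutions (2–1,024 μg/ml) for 48 h at 35°C with shaking. Read-out was XTT-menadione, 1 h, 35°C, dark, A490, cell-free blank subtracted. MIC was the 50% drop in activity versus drug-free control. Tested in duplicate.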

Candida parapsilosis [11] = test: Antimicrobial activity against Candida parapsilosis BR-A28 grown as planktonic cell after 48 hrs by XTT reduction assay; assay type: functional; conditions: Lodderomyces parapsilosis; how it was run: as §3
Candida parapsilosis [12] = test: Antimicrobial activity against Candida parapsilosis BR-A26 grown as biofilm assessed as paradoxical growth after 48 hrs by XTT reduction assay; assay type: functional, organism-based; how it was run: as §4
Candida parapsilosis [13] = test: Antimicrobial activity against Candida parapsilosis BR-A27 grown as biofilm assessed as paradoxical growth after 48 hrs by XTT reduction assay; assay type: functional, organism-based; how it was run: as §4
Candida orthopsilosis [14] = test: Antimicrobial activity against Candida orthopsilosis BR-A37 grown as planktonic cell assessed as concentration producing paradoxical growth after 48 hrs by XTT reduction assay; assay type: functional
How it was run: (§6)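 Planktonic cells were tested by CLSI M27-A2 broth microdilution with caspofungin in water, incubated 48 h. XTT-menadione was added to each well, plates were held 1 h at 35°C in the dark and centrifuged, and supernatant absorbance was read at 490 nm. MIC was defined as 50% decrease in metabolic activity versus drug-free control. PG was defined as ≥20% of control activity at concentrations above MIC.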

Candida parapsilosis [15] = test: Antimicrobial activity against Candida parapsilosis BR-A25 grown as biofilm assessed as concentration producing paradoxical growth after 48 hrs by XTT reduction assay; assay type: functional; how it was run: as §4
Candida orthopsilosis [16] = test: Effect on morphology in Candida orthopsilosis grown as biofilm assessed as rounding and clumping at 32 ug/ml after 48 hrs; assay type: functional, organism-based
How it was run: (§7)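 Biofilms formed in RPMI 1640 wells were exposed to caspofungin for 48 h and compared with drug-free control wells. Wells were examined in the plate under an inverted light microscope at ×200 and photographed.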

Candida orthopsilosis [17] = test: Antimicrobial activity against Candida orthopsilosis BR-A34 grown as planktonic cell assessed as concentration producing paradoxical growth after 48 hrs by XTT reduction assay; assay type: functional; how it was run: as §6
Candida orthopsilosis [18] = test: Antimicrobial activity against Candida orthopsilosis BR-A33 grown as biofilm assessed as concentration producing paradoxical growth after 48 hrs by XTT reduction assay; assay type: functional; how it was run: as §1
Candida orthopsilosis [19] = test: Antimicrobial activity against Candida orthopsilosis BR-A35 grown as planktonic cell assessed as paradoxical growth after 48 hrs by XTT reduction assay; assay type: functional, organism-based; how it was run: as §6
Candida tropicalis [20] = test: Antimicrobial activity against Candida tropicalis BR-A8 grown as biofilm after 48 hrs by XTT reduction assay; assay type: functional; how it was run: as §5
Candida metapsilosis [21] = test: Antimicrobial activity against Candida metapsilosis BR-A42 grown as biofilm assessed as concentration producing paradoxical growth after 48 hrs by XTT reduction assay; assay type: functional; how it was run: as §1
Candida orthopsilosis [22] = test: Antimicrobial activity against Candida orthopsilosis BR-A36 grown as planktonic cell assessed as paradoxical growth after 48 hrs by XTT reduction assay; assay type: functional, organism-based; how it was run: as §6
Candida metapsilosis [23] = test: Antimicrobial activity against Candida metapsilosis BR-A41 grown as planktonic cell after 48 hrs by XTT reduction assay; assay type: functional; conditions: Lodderomyces metapsilosis; how it was run: as §6
Candida tropicalis [24] = test: Antimicrobial activity against Candida tropicalis BR-A18 grown as biofilm after 48 hrs by XTT reduction assay; assay type: functional; how it was run: as §4
Candida parapsilosis [25] = test: Effect on morphology in Candida parapsilosis grown as biofilm assessed as rounding and clumping at 128 ug/ml after 48 hrs; assay type: functional, organism-based; how it was run: as §7

CC[C@H](C)C[C@H](C)CCCCCCCCC(=O)N[C@H]1C[C@@H](O)[C@@H](NCCN)NC(=O)[C@@H]2[C@@H](O)CCN2C(=O)[C@H]([C@H](O)CCN)NC(=O)[C@H]([C@H](O)[C@@H](O)c2ccc(O)cc2)NC(=O)[C@@H]2C[C@@H](O)CN2C(=O)[C@H]([C@@H](C)O)NC1=O [CASPOFUNGIN]
MIC (Candida metapsilosis [1]): 2 µg/mL (≈ 1.83 µM)
MIC (Candida tropicalis [2]): 0.5 µg/mL (≈ 0.457 µM)
MIC (Candida parapsilosis [3]): 2 µg/mL (≈ 1.83 µM)
Activity (Candida parapsilosis [4]): 16 µg/mL
Activity (Candida tropicalis [5]): Active
MIC (Candida albicans): 0.5 µg/mL (≈ 0.457 µM)
Activity (Candida parapsilosis [6]): 32 µg/mL
MIC (Candida orthopsilosis [7]): 512 µg/mL (≈ 468 µM)
MIC (Candida parapsilosis [8]): 2 µg/mL (≈ 1.83 µM)
Activity (Candida tropicalis [9]): Active
MIC (Candida tropicalis [10]): 2 µg/mL (≈ 1.83 µM)
MIC (Candida parapsilosis [11]): 2 µg/mL (≈ 1.83 µM)
Activity (Candida parapsilosis [12]): Active
Activity (Candida parapsilosis [13]): Active
Activity (Candida orthopsilosis [14]): 32 µg/mL
Activity (Candida parapsilosis [15]): 16 µg/mL
Activity (Candida orthopsilosis [16]): Active
Activity (Candida orthopsilosis [17]): 4 µg/mL
Activity (Candida orthopsilosis [18]): 32 µg/mL
Activity (Candida orthopsilosis [19]): inactive
MIC (Candida tropicalis [20]): 2 µg/mL (≈ 1.83 µM)
Activity (Candida metapsilosis [21]): 32 µg/mL
Activity (Candida orthopsilosis [22]): inactive
MIC (Candida metapsilosis [23]): 2 µg/mL (≈ 1.83 µM)
MIC (Candida tropicalis [24]): 128 µg/mL (≈ 117 µM)
Activity (Candida parapsilosis [25]): Active
